Data: ChEMBL document CHEMBL1641453, “Synthesis and evaluation of β-carboline derivatives as potential monoamine oxidase inhibitors” (Bioorg Med Chem, 2011)

Assays:
[1] = molecular target: T1, Amine oxidase [flavin-containing] A (Homo sapiens, UniProt P21397); experiment: Inhibition of human recombinant MAO-A expressed in baculovirus-infected insect cells after 1 hr by two-step bioluminescent assay
T1 sequence (P21397 whole entry): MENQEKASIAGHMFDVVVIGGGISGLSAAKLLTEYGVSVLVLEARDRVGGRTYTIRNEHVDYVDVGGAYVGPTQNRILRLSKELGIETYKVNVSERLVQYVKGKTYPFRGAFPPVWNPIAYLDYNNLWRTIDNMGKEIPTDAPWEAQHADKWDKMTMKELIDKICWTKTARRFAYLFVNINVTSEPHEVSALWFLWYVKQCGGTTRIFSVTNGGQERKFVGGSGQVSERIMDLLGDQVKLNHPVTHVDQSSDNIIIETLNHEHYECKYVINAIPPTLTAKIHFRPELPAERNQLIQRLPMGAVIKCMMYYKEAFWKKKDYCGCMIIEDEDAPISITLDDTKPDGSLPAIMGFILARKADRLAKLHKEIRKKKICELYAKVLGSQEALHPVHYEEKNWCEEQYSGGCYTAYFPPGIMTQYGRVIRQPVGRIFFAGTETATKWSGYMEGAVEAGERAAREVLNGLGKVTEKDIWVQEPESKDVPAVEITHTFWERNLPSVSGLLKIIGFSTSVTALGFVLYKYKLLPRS

[2] = molecular target: T2, Amine oxidase [flavin-containing] B (Homo sapiens, UniProt P27338); experiment: (§1) Inhibition of human recombinant MAO-B expressed in baculovirus-infected insect cells at 1 uM after 1 hr by two-step bioluminescent assay; details: 1 h, 1 µM
T2 sequence (P27338 whole entry): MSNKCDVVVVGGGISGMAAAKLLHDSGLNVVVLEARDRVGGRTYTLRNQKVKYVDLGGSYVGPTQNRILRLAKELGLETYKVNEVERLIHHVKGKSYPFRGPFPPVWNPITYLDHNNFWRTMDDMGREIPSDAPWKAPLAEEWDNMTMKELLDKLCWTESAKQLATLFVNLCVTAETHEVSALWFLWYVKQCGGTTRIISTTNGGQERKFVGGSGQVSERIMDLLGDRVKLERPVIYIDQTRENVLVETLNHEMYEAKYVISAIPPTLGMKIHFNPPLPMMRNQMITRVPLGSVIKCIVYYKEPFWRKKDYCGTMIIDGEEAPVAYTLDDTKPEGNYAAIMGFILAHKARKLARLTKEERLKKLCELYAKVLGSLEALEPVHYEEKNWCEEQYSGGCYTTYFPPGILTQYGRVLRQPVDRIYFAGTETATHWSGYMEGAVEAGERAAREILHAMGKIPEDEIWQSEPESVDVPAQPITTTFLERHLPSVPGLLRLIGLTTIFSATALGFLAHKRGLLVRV
Method in brief: (§2)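 Recombinant human MAO-B from baculovirus-infected insect cell microsomes (0.5 U/mg final) preincubated 2 min 30 s with compound, then luminogenic substrate at 15 µM final, 1 h at 37 °C. Luciferin detection reagent stops the reaction and luminescence is read after 20 min. Hepes 100 mM pH 7.5, 5% glycerol, 12.5% DMSO. Tested in triplicate; % inhibition from signal relative to no-compound control.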

[3] = molecular target: T3, MAO-B (amine oxidase [flavin-containing] B) (Homo sapiens, UniProt P27338); experiment: as §1; method in brief: as §2
T3 sequence (P27338 whole entry): T2 sequence (P27338 whole entry)

[4] = molecular target: T2, Amine oxidase [flavin-containing] B; experiment: Inhibition of human recombinant MAO-B expressed in baculovirus-infected insect cells after 1 hr by two-step bioluminescent assay
Method in brief: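 Recombinant human MAO-B microsomes from baculovirus-infected insect cells, 0.5 U/mg final. Enzyme preincubated with compound 2 min 30 s at 37 °C, then luminogenic luciferin-derivative substrate added (15 µM final). Luciferin detection reagent stops the reaction; luminescence read 20 min later. Buffer 100 mM Hepes pH 7.5 with 5% glycerol, DMSO 12.5% final. Screened at 10 and 1 µM in triplicate; IC50 from sigmoidal fit.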

Row | Ki [1] | inhibition (INH) [2] | SMILES | inhibition at 1 h, 1 µM [3] | Ki [4]
1 | 28.4 nM | Not Active | Cc1nccc2c1[nH]c1cc(OCCO)ccc12 | – | –
2 | 12.6 nM | – | Cc1nccc2c1[nH]c1cc(OCc3ccccc3)ccc12 | 42% | –
3 | 5 nM | – | Cc1nccc2c1[nH]c1cc(OCCc3ccccc3)ccc12 | 39% | –
4 | 500 nM | Not Active | Cc1nccc2c1[nH]c1cc(OCc3ccccn3)ccc12 | – | –
5 | 24.9 nM | Not Active | Cc1nccc2c1[nH]c1cc(OCc3cccnc3)ccc12 | – | –
6 | 35.4 nM | Not Active | Cc1nccc2c1[nH]c1cc(OCc3ccncc3)ccc12 | – | –
7 | 100 nM | Not Active | Cc1nccc2c1[nH]c1cc(OCc3ccc4ccccc4c3)ccc12 | – | –
8 | 1020 nM | Not Active | Cc1nccc2c1[nH]c1cc(OCCN(C)C)ccc12 | – | –
9 | 684 nM | Not Active | Cc1nccc2c1[nH]c1cc(OCCCN(C)C)ccc12 | – | –
10 | 256 nM | Not Active | Cc1nccc2c1[nH]c1cc(OCCN3CCOCC3)ccc12 | – | –
11 | – | – | COc1ccc2c(c1)[nH]c1c(C)nccc12 [HARMINE] | – | 121 µM

Row | SMILES | Ki [1] | inhibition (INH) [2] | inhibition at 1 h, 1 µM [3] | Ki [4]
12 | C=CCOc1ccc2c(c1)[nH]c1c(C)nccc12 | 5 nM | Not Active | – | –
13 | Cc1nccc2c1[nH]c1cc(OCC(C)C)ccc12 | 3.9 nM | – | 14% | –
14 | COCCOc1ccc2c(c1)[nH]c1c(C)nccc12 | 29.5 nM | Not Active | – | –
15 | Cc1nccc2c1[nH]c1cc(OCCCC(F)(F)F)ccc12 | 3.6 nM | – | 24% | –
16 | Cc1nccc2c1[nH]c1cc(OCC3CCCCC3)ccc12 | 4.3 nM | – | – | 0.222 µM
